ChEMBL document CHEMBL4024771, “Optimization of Orally Bioavailable Enhancer of Zeste Homolog 2 (EZH2) Inhibitors Using Ligand and Property-Based Design Strategies: Identification of Development Candidate …” (J Med Chem, 2018)
Values after ≈ are worked out from the molar mass of the structure shown. Active and inactive are the calls of the source. The calls are words filed in the database; no cut-off is given here.

Key:
[1] = biological target: Histone-lysine N-methyltransferase EZH2 (Homo sapiens, UniProt Q15910, Y641N); assay: Inhibition of EZH2 Y641N mutant (unknown origin) using oligonucleosomes as substrate after 60 mins in presence of [3H]SAM by scintillation counting analysis
Chain of Histone-lysine N-methyltransferase EZH2 (Homo sapiens, UniProt Q15910, Y641N) (Q15910 whole entry Y641N): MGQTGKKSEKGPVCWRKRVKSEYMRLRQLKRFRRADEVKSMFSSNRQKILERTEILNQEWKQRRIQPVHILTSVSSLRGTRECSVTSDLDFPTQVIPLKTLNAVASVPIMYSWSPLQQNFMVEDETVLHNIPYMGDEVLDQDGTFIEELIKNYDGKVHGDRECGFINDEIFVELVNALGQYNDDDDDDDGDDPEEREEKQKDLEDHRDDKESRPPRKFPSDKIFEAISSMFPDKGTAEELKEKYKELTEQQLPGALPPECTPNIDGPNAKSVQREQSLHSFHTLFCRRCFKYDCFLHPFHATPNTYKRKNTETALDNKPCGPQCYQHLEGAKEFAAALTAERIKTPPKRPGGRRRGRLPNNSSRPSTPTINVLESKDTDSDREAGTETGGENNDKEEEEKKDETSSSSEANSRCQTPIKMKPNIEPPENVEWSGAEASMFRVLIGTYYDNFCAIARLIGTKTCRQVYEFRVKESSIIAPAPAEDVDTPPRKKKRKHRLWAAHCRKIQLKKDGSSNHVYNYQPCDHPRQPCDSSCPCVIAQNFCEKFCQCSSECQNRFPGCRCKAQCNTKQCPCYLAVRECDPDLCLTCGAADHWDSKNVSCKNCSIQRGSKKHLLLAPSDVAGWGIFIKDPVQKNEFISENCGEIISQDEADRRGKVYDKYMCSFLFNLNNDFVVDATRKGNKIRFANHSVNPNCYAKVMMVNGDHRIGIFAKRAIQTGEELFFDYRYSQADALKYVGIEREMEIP

KARPAS-422 [2] = assay: Antitumor activity against human KARPAS422 cells harboring EZH2 Y641N mutant xenografted in mouse assessed as tumor regression at 100 mg/kg, sc qd measured 40 days post treatment termination on day 31
KARPAS-422 [3] = assay: Antitumor activity against human KARPAS422 cells harboring EZH2 Y641N mutant xenografted in mouse assessed as decrease in tumor regression at 100 mg/kg, sc qd measured 40 days post treatment termination on day 31; type: functional, organism-based
Cytochrome P450 2C19 = Cytochrome P450 2C19 (Homo sapiens, UniProt P33261); assay: Inhibition of CYP2C19 (unknown origin); type: ADME
Chain of Cytochrome P450 2C19 (P33261 whole entry): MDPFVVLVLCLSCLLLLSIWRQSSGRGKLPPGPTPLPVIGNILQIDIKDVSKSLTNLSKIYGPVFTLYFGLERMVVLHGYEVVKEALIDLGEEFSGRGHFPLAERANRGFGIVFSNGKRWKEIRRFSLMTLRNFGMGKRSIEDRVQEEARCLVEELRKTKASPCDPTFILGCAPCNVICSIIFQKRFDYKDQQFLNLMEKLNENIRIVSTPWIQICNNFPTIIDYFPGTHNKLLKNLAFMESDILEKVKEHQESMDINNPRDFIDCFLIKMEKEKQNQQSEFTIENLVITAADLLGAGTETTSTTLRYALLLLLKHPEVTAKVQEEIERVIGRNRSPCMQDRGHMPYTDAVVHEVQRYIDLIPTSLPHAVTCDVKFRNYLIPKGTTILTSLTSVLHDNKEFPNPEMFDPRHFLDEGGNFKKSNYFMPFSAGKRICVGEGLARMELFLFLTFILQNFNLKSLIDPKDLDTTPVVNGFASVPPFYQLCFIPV

[4] = Lipophilicity, log D of the compound at pH 7.4; settings: buffer, pH 7.4, logD
[5] = biological target: Voltage-gated inwardly rectifying potassium channel KCNH2 (Homo sapiens, UniProt Q12809); assay: Inhibition of human ERG
Chain of Voltage-gated inwardly rectifying potassium channel KCNH2 (Q12809 whole entry): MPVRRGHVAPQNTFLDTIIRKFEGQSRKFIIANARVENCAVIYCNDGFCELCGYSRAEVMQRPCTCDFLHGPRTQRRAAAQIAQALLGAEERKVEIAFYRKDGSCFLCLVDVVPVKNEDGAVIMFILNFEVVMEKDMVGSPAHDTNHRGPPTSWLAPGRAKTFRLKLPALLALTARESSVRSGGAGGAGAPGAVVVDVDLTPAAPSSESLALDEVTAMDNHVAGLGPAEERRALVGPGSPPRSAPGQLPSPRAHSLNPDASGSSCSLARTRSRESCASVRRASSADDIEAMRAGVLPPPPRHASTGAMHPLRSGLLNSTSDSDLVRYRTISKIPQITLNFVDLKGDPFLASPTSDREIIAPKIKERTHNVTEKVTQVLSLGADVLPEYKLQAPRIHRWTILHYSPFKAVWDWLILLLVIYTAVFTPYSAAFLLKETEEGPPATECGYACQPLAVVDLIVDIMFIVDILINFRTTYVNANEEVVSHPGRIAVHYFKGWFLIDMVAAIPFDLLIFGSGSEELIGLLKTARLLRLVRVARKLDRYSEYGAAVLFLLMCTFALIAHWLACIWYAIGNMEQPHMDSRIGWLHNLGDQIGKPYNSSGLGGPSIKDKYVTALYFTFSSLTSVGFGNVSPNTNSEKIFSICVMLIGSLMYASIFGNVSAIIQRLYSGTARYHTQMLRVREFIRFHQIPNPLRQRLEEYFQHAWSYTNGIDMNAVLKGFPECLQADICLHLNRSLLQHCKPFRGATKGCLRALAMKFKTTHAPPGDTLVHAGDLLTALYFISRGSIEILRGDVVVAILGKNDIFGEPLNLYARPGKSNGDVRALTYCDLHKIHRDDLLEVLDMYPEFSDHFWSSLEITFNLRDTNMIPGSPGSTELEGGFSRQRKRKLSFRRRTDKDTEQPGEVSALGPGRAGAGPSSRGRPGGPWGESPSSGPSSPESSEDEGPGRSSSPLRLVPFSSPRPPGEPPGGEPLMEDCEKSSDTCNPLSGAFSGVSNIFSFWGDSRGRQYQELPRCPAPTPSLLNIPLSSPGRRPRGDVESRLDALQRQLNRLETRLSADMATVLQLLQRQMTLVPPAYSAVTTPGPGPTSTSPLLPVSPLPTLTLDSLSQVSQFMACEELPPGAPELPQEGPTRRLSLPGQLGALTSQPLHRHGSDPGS

Salmonella typhimurium = assay: Mutagenicity in Salmonella typhimurium by Ames assay; type: toxicity; settings: salmonella enterica subsp. enterica serovar typhimurium
Cytochrome P450 1A2 = biological target: T1, Cytochrome P450 1A2 (Homo sapiens, UniProt P05177); assay: Inhibition of CYP1A2 (unknown origin); type: ADME
T1 sequence (P05177 whole entry): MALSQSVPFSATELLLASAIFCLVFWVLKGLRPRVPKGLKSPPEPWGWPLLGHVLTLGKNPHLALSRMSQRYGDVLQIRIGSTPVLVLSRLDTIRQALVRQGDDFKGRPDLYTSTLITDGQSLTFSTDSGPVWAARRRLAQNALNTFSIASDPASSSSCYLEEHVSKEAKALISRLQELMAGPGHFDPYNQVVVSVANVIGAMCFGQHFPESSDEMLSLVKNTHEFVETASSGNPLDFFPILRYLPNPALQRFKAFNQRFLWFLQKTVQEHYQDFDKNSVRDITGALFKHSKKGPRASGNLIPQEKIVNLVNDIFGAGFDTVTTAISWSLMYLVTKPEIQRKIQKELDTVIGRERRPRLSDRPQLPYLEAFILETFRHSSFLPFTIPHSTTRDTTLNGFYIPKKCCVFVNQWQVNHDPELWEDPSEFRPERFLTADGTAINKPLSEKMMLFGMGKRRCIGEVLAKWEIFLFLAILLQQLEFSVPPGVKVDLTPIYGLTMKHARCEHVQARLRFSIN

Mus musculus [6] = assay: Toxicity in mouse xenografted with human KARPAS422 cells harboring EZH2 Y641N mutant assessed as change in body weight at 100 to 300 mg/kg, po bid; type: organism-based; settings: in vivo
Mus musculus [7] = assay: In vivo inhibition of EZH2 in mouse xenografted with human KARPAS422 cells harboring EZH2 Y641N mutant assessed as reduction in H3K27me3 level in tumor at 300 mg/kg, po bid measured 4 hrs post last dose on day 9 relative to control; type: functional; settings: KARPAS-422, po
In short: (§1)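 Mice bearing Karpas-422 (EZH2 Y641N) xenografts were dosed with crystalline suspension orally twice daily (7 h/17 h) or subcutaneously once daily. Tumors were collected on day 9, 4 h after the last dose, for H3K27me3 quantification.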

Cytochrome P450 2D6 = Cytochrome P450 2D6 (Homo sapiens, UniProt P10635); assay: Inhibition of CYP2D6 (unknown origin); type: ADME
Chain of Cytochrome P450 2D6 (P10635 whole entry): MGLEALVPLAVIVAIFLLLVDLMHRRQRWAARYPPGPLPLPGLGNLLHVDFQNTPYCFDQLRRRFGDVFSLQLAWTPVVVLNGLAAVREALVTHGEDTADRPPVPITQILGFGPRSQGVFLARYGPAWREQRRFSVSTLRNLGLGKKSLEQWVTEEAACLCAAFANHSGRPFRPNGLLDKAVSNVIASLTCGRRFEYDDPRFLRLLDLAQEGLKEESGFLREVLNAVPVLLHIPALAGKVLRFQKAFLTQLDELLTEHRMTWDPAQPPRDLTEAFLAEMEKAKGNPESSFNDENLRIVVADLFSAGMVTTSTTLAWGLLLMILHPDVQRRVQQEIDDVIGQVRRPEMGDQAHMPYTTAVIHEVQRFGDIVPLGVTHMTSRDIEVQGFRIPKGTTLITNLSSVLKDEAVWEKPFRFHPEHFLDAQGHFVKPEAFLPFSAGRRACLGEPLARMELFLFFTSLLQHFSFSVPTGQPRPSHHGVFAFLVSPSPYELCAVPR

[8] = Kinetic solubility of the compound; type: physicochemical; settings: read-out: Kinetic_solubility
[9] = Intrinsic clearance in human liver microsomes assessed per mg protein at 1 uM preincubated for 10 mins followed by NADPH addition measured after 45 mins by LC-MS/MS analysis; type: ADME, microsome; settings: liver microsomes, read-out: CLH
In short: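 Test compound (1 μM) with pooled liver microsomes (0.8 mg/mL protein) in 100 mM potassium phosphate pH 7.4, 10 min preincubation, started with 2 mM NADPH, 45 min at 37 °C, in triplicate. Samples quenched with cold methanol containing buspirone internal standard, analysed by LC−MS/MS. CLint derived from t1/2 of parent loss (log-linear slope).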

[10] = Clearance in mouse hepatocytes assessed per million cells; type: ADME, cell-based, Hepatocyte; settings: read-out: CLH
Cytochrome P450 2C8 = biological target: T2, Cytochrome P450 2C8 (Homo sapiens, UniProt P10632); assay: Inhibition of CYP2C8 (unknown origin); type: ADME
T2 sequence (P10632 whole entry): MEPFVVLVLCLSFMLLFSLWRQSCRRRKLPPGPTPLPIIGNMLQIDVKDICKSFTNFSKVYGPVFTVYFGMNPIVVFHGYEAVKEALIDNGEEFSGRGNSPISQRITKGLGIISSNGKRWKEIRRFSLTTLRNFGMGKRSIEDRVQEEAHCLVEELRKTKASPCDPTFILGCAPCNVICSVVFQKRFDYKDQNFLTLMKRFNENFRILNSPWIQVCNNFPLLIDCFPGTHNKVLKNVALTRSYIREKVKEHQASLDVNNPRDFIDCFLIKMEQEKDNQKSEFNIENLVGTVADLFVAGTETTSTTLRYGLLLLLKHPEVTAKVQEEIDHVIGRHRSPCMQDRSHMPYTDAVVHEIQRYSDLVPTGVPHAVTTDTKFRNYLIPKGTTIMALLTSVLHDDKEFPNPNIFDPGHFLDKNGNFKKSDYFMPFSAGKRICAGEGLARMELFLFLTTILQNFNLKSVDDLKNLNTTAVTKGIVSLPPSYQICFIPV

KARPAS-422 [11] = assay: Antitumor activity against human KARPAS422 cells harboring EZH2 Y641N mutant xenografted in mouse assessed as decrease in tumor growth at 100 mg/kg, po bid; type: functional, organism-based
KARPAS-422 [12] = assay: Antiproliferative activity against human KARPAS422 cells after 72 hrs by resazurin assay; type: functional, cell-based; settings: Homo sapiens, KARPAS-422, 72 h
[13] = Clearance in rat hepatocytes assessed per million cells; type: ADME, cell-based, Hepatocyte; settings: read-out: CLH
[14] = test system: Histone-lysine N-methyltransferase EZH2 (Homo sapiens), Q15910 [Y641N]
Chain of Histone-lysine N-methyltransferase EZH2 (Homo sapiens), Q15910 [Y641N] (Q15910 whole entry Y641N): as the sequence (Q15910 whole entry Y641N) above

Mus musculus [15] = assay: In vivo inhibition of EZH2 in mouse xenografted with human KARPAS422 cells harboring EZH2 Y641N mutant assessed as reduction in H3K27me3 level in tumor at 100 mg/kg, po bid measured 4 hrs post last dose on day 9 relative to control; type: functional; settings: KARPAS-422, po; in short: as §1
Cytochrome P450 3A4 = Cytochrome P450 3A4 (Homo sapiens, UniProt P08684); assay: Inhibition of CYP3A4 (unknown origin); type: ADME
Chain of Cytochrome P450 3A4 (P08684 whole entry): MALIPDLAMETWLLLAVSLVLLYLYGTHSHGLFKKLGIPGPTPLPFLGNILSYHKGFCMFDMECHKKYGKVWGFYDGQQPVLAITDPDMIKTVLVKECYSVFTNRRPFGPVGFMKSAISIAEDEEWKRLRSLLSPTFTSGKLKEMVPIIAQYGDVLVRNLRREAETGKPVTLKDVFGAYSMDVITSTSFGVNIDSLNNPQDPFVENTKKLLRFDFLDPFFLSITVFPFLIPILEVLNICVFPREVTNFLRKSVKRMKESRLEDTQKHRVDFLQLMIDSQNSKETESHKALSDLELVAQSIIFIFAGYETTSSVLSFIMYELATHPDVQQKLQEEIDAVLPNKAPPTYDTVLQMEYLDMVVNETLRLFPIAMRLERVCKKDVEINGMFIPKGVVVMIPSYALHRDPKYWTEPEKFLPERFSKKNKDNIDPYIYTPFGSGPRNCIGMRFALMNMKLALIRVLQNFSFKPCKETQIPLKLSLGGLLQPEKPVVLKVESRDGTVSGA

[16] = Clearance in rat at 2 mg/kg, iv; type: ADME, organism-based; settings: in vivo
[17] = biological target: Histone-lysine N-methyltransferase EZH2 (Homo sapiens, UniProt Q15910); assay: Inhibition of EZH2 in human KARPAS422 cells assessed as reduction in H3K27me3 level after 72 hrs by ELISA
Chain of Histone-lysine N-methyltransferase EZH2 (Homo sapiens, UniProt Q15910) (Q15910 whole entry): as the sequence (Q15910 whole entry Y641N) above, with N641Y counted along it

Mus musculus [18] = assay: Time at which free plasma concentration stays below antiproliferative KARPAS422 cells IC90 level in mouse xenografted with human KARPAS422 cells at 100 mg/kg, po bid
[19] = Thermodynamic solubility in water at 25 degC using crystalline form; type: physicochemical; settings: read-out: Therm_solubility

For COc1cc(C)[nH]c(=O)c1CN1CCc2c(Cl)cc([C@H](OC)C3COC3)c(Cl)c2C1=O [MEVROMETOSTAT], the Ki [1] was less than 0.1 nM, the Activity (KARPAS-422 [2]) was “Active” and the Activity (KARPAS-422 [3]) was “Active”. It also gave an IC50 (Cytochrome P450 2C19) greater than 30000 nM, a logD [4] of 1.9 and an IC50 [5] greater than 100000 nM. The Activity (Salmonella typhimurium) was “Non-Toxic”, the IC50 (Cytochrome P450 1A2) was greater than 30000 nM and the Activity (Mus musculus [6]) was “Non-Toxic”. The inhibition in vivo at 300 mg/kg (Mus musculus [7]) was 47.9%, the IC50 (Cytochrome P450 2D6) was greater than 30000 nM and the solubility kinetic [8] was 538 µM (≈ 251 µg/mL). For the same compound, the microsomal CLint at 1 µM [9] was 39 µL/min/mg, the hepatocyte CLint [10] was 60.1 µL/min/1e6 cells and the IC50 (Cytochrome P450 2C8) was greater than 30000 nM. The TGI (KARPAS-422 [11]) was “Active”, the IC50 (KARPAS-422 [12]) was 6 nM and the IC90 (KARPAS-422 [12]) was 60 nM. The hepatocyte CLint [13] was 109 µL/min/1e6 cells, the T1/2 [14] was 6 h and the inhibition in vivo at 100 mg/kg (Mus musculus [15]) was 45.4%. The IC50 (Cytochrome P450 3A4) was greater than 30000 nM, the clearance [16] was 70 mL/min/kg and the IC50 [17] was 4 nM. For the same compound, the Time (Mus musculus [18]) was 7 to 24 h and the solubility thermodynamic [19] was 315 µg/mL (≈ 674 µM).
